Reference: ChEMBL document CHEMBL1157912, “Impact of nature and length of linker incorporated in agonists on toll-like receptor 9-mediated immune responses” (J Med Chem, 2010)

Key:
[1] = target: T1, Toll-like receptor 9 (Homo sapiens) (UniProt Q9NR96); experiment: Induction of TLR9-mediated immune stimulation in human PBMC assessed as MIP1alpha production at 10 ug/ml after 24 hrs by luminex multiplex assay (RVb = 0.01 ng/ml)
T1 sequence (whole entry): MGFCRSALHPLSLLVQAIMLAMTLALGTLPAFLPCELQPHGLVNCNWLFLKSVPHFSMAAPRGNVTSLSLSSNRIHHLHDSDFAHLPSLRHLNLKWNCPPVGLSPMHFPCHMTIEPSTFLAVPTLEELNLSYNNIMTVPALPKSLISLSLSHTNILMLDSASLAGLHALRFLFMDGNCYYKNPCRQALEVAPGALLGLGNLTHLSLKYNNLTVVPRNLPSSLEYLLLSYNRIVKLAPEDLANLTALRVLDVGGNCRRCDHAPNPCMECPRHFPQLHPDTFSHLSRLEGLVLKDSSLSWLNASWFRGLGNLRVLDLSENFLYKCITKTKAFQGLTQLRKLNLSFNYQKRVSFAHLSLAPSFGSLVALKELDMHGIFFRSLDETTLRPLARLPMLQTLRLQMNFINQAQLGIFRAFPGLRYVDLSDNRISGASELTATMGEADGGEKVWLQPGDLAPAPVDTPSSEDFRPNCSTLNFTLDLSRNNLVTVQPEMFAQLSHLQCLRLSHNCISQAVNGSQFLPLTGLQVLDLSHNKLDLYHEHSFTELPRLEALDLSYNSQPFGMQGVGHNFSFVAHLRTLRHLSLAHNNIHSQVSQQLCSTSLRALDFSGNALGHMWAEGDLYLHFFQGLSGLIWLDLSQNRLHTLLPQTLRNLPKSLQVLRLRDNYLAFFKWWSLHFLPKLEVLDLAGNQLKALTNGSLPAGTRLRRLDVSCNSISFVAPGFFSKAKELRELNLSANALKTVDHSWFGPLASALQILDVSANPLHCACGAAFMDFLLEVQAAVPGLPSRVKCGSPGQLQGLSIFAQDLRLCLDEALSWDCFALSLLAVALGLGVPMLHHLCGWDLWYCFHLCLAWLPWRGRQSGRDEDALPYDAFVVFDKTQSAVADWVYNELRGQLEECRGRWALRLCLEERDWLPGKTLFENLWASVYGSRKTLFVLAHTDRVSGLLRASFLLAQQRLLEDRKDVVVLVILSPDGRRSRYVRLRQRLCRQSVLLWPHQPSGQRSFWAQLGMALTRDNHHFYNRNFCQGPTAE

[2] = target: T1, Toll-like receptor 9 (Homo sapiens); experiment: Induction of TLR9-mediated immune stimulation in human PBMC assessed as MCP1 production at 10 ug/ml after 24 hrs by luminex multiplex assay (RVb = 0.08 +/- 0.02 ng/ml)
[3] = target: T2, Toll-like receptor 9 (Mus musculus) (UniProt Q9EQU3); experiment: Induction of TLR9-mediated IL12 production in C57BL/6 mouse spleen cells after 24 hrs by ELISA; assay type: cell-based
T2 sequence (whole entry): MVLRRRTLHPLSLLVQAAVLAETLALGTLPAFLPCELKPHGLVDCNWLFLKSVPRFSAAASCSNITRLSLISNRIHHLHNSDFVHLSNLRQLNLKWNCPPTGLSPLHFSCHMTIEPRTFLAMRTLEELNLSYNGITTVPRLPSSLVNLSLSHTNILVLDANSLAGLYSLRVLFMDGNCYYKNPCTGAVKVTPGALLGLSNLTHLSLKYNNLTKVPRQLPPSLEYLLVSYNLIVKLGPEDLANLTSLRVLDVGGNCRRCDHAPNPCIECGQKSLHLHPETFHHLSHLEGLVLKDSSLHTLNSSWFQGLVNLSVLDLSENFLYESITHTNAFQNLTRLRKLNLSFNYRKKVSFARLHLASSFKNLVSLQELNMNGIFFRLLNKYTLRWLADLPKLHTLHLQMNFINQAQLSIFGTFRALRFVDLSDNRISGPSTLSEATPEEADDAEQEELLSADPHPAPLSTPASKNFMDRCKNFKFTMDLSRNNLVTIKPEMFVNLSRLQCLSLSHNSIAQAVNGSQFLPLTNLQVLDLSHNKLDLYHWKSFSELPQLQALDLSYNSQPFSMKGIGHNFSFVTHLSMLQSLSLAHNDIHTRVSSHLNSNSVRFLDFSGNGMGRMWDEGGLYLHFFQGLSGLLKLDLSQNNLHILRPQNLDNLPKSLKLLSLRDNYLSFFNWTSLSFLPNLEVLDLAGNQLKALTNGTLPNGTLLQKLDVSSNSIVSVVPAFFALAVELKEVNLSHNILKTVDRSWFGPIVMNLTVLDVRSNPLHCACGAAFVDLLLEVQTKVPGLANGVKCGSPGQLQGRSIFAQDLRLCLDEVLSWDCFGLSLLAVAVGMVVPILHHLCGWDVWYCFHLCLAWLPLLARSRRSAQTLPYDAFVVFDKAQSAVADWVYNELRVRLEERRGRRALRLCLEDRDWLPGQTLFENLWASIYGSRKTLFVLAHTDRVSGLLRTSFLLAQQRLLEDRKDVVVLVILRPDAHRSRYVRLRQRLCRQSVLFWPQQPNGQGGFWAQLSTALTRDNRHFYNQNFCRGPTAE
Outline: (§1)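 C57BL/6 mouse spleen cells were cultured with agonists at 0.1, 0.3, 1, 3 and 10 μg/mL for 24 h. Secreted IL-12 and IL-6 in the supernatants were measured by ELISA. Values are averages of triplicate wells from one representative of at least two independent experiments.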

[4] = target: T1, Toll-like receptor 9 (Homo sapiens); experiment: Induction of TLR9-mediated immune stimulation in human PBMC assessed as MCP1 production at 2 ug/ml after 24 hrs by luminex multiplex assay (RVb = 0.08 +/- 0.02 ng/ml)
[5] = target: T1, Toll-like receptor 9 (Homo sapiens); experiment: Induction of TLR9-mediated immune stimulation in human PBMC assessed as MIP1beta production at 10 ug/ml after 24 hrs by luminex multiplex assay (RVb = 0.03 +/- 0.02 ng/ml)
[6] = target: T1, Toll-like receptor 9 (Homo sapiens); experiment: Induction of TLR9-mediated immune stimulation in human PBMC assessed as IL6 production at 10 ug/ml after 24 hrs by luminex multiplex assay (RVb = 0.01 ng/ml)
[7] = target: T2, Toll-like receptor 9 (Mus musculus); experiment: Activation of mouse TLR9 expressed in HEK293 cells assessed as induction of NF-kappaB activity after 18 hrs by SEAP assay; assay type: cell-based
Outline: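 HEK293 cells stably expressing mouse TLR9 were grown in DMEM with 10% heat-inactivated FBS. At 80% confluence they were transiently transfected with a SEAP reporter plasmid (100 ng/well, lipofectamine) for 6 h. Medium was then replaced and agonists were added for 18 h. Supernatant SEAP was read with QuantiBlue substrate at 620-645 nm. Results are expressed as fold NF-κB activity over PBS control.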

[8] = target: T2, Toll-like receptor 9 (Mus musculus); experiment: Induction of TLR9-mediated IL6 production in C57BL/6 mouse spleen cells after 24 hrs by ELISA; assay type: cell-based; outline: as §1
[9] = target: T1, Toll-like receptor 9 (Homo sapiens); experiment: Induction of TLR9-mediated immune stimulation in human PBMC assessed as MIP1beta production at 2 ug/ml after 24 hrs by luminex multiplex assay (RVb = 0.03 +/- 0.02 ng/ml)
[10] = target: T1, Toll-like receptor 9 (Homo sapiens); experiment: Induction of TLR9-mediated immune stimulation in human PBMC assessed as IL1Ralpha production at 10 ug/ml after 24 hrs by luminex multiplex assay (RVb = 0.12 +/- 0.03 ng/ml)

Activity [1]: 0.27 ng/mL
Activity [2]: 3.31 ng/mL
Activity [3]: Dose-dependent effect
Activity [4]: 0.25 ng/mL
Activity [5]: 0.9 ng/mL
Activity [6]: 0.58 ng/mL
Activity [7]: Dose-dependent effect
Activity [8]: Dose-dependent effect
Activity [9]: 0.11 ng/mL
Activity [10]: 83.9 ng/mL
Compound: Cc1cn([C@H]2C[C@H](OCCOCCOCCOCCOCCOCCOP(=O)(S)O[C@H]3C[C@H](n4cc(C)c(=O)[nH]c4=O)O[C@@H]3COP(=O)(S)O[C@H]3[C@@H](O)[C@H](n4ccc(N)nc4=O)O[C@@H]3COP(=O)(S)O[C@H]3C[C@H](n4cc(C)c(=O)[nH]c4=O)O[C@@H]3COP(=O)(S)O[C@H]3C[C@H](n4cc(C)c(=O)[nH]c4=O)O[C@@H]3COP(=O)(S)O[C@H]3C[C@H](n4ccc5c(=O)[nH]c(N)nc54)O[C@@H]3COP(=O)(S)O[C@H]3[C@@H](O)[C@H](n4ccc(N)nc4=O)O[C@@H]3COP(=O)(S)O[C@H]3C[C@H](n4cc(C)c(=O)[nH]c4=O)O[C@@H]3COP(=O)(S)O[C@H]3[C@@H](O)[C@H](n4cnc5c(=O)[nH]c(N)nc54)O[C@@H]3COP(=O)(S)O[C@H]3C[C@H](n4cc(C)c(=O)[nH]c4=O)O[C@@H]3COP(=O)(S)O[C@H]3[C@@H](O)[C@H](n4ccc(N)nc4=O)O[C@@H]3COP(=O)(S)O[C@H]3C[C@H](n4cc(C)c(=O)[nH]c4=O)O[C@@H]3CO)[C@@H](COP(=O)(S)O[C@H]3[C@@H](O)[C@H](n4ccc(N)nc4=O)O[C@@H]3COP(=O)(S)O[C@H]3C[C@H](n4cc(C)c(=O)[nH]c4=O)O[C@@H]3COP(=O)(S)O[C@H]3C[C@H](n4cc(C)c(=O)[nH]c4=O)O[C@@H]3COP(=O)(S)O[C@H]3C[C@H](n4ccc5c(=O)[nH]c(N)nc54)O[C@@H]3COP(=O)(S)O[C@H]3[C@@H](O)[C@H](n4ccc(N)nc4=O)O[C@@H]3COP(=O)(S)O[C@H]3C[C@H](n4cc(C)c(=O)[nH]c4=O)O[C@@H]3COP(=O)(S)O[C@H]3[C@@H](O)[C@H](n4cnc5c(=O)[nH]c(N)nc54)O[C@@H]3COP(=O)(S)O[C@H]3C[C@H](n4cc(C)c(=O)[nH]c4=O)O[C@@H]3COP(=O)(S)O[C@H]3[C@@H](O)[C@H](n4ccc(N)nc4=O)O[C@@H]3COP(=O)(S)O[C@H]3C[C@H](n4cc(C)c(=O)[nH]c4=O)O[C@@H]3CO)O2)c(=O)[nH]c1=O (stereo not given in full)
